Results: ChEMBL document CHEMBL1240345 (Nat Chem Biol, 2009)
Active and inactive are the calls of the source. The rule behind the calls is not given here.

Assays:
[1] = biological target: T1, Dual specificity protein phosphatase 6 (Homo sapiens) (UniProt Q16828); assay: Inhibition of Myc-tagged human Dusp6 expressed in TPA-induced human HeLa cells assessed as decrease in dephosphorylation of pERK measured at 100 uM by immunostaining; format: cell-based
T1 sequence (whole entry): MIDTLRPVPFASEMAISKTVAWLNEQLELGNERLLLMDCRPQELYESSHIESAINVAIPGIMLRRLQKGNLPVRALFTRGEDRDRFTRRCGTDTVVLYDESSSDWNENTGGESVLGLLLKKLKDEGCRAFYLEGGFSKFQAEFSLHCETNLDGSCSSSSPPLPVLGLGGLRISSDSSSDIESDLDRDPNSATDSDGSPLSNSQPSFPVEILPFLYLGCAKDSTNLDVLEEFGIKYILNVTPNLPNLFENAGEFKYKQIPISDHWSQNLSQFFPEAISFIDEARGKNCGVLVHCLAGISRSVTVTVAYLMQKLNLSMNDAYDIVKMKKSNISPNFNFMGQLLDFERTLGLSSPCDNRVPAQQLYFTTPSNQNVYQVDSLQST

[2] = biological target: T2, Dual specificity protein phosphatase 1 (Homo sapiens) (UniProt P28562); assay: Inhibition of Myc-tagged human Dusp1 expressed in TPA-induced human HeLa cells assessed as decrease in dephosphorylation of pERK measured at 100 uM by immunostaining; format: cell-based
T2 sequence (whole entry): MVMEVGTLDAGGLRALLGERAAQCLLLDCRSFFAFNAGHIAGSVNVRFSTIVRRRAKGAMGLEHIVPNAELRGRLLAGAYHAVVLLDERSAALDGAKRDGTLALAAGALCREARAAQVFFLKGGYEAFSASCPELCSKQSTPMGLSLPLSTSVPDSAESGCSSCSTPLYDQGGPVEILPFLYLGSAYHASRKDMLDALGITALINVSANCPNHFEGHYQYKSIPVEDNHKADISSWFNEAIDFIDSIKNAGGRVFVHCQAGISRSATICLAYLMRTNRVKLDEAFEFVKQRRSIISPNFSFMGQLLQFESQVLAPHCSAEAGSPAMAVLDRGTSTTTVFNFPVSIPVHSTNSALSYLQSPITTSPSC

[3] = biological target: T1, Dual specificity protein phosphatase 6 (Homo sapiens); assay: Inhibition of Dusp6 in 10-somite stage Tg(dusp:EGFP)pt6 zebrafish assessed as increase in dusp6 FGF target gene expression in tailbud at 10 uM by RT-PCR
[4] = species: Danio rerio; assay: Increase in cardiac hand2 expression in 10-somite stage Tg(dusp:EGFP)pt6 zebrafish embryo; format: functional
[5] = Increase in transcription factor gata4 gene in Tg(dusp:EGFP)pt6 zebrafish embryo anterior lateral plate mesoderm; format: functional, Danio rerio
[6] = biological target: T3, Tyrosine-protein phosphatase non-receptor type 1 (Homo sapiens, UniProt P18031); assay: Inhibition of PTP1B
T3 sequence (P18031 whole entry): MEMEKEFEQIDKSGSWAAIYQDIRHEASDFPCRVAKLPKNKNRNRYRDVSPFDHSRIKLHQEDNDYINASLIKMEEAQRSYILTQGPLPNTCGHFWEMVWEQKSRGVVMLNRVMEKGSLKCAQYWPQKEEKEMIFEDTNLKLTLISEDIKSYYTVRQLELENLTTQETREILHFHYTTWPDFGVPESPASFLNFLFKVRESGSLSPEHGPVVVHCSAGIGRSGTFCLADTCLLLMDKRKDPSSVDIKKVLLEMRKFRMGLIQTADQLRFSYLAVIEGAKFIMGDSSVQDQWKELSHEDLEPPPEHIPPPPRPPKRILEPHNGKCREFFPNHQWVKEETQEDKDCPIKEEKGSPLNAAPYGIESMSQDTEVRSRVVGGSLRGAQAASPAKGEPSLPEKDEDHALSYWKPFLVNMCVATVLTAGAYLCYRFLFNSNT

[7] = biological target: T1, Dual specificity protein phosphatase 6 (Homo sapiens); assay: Inhibition of Dusp6 in 1-somite stage Tg(dusp:EGFP)pt6 zebrafish assessed as increase in dusp6 FGF target gene expression in mid-hindbrain boundary at 10 uM by RT-PCR
[8] = biological target: T1, Dual specificity protein phosphatase 6 (Homo sapiens); assay: Inhibition of Dusp6 in Tg(dusp:EGFP)pt6 zebrafish assessed as increase in FGF-signaling mediated d2EGFP fluorescence at 10 uM after 2 hrs
Method in brief: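 Tg(dusp6:EGFP)pt6 embryos from natural crosses were raised at 28.5°C to 24 hpf, then placed five per well in E3. Compound was added at 10 μM in 0.5% DMSO, with 0.5% DMSO as vehicle control. d2EGFP intensity was scored visually against vehicle-treated embryos. Assays were run three times, and at least four of five embryos had to share the phenotype.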

[9] = biological target: T1, Dual specificity protein phosphatase 6 (Homo sapiens); assay: Inhibition of Dusp6 in Tg(dusp:EGFP)pt6 zebrafish assessed as increase in engrailed 2b in prospective mid-hindbrain boundary at 10 uM by RT-PCR
[10] = biological target: T1, Dual specificity protein phosphatase 6 (Homo sapiens); assay: Inhibition of Dusp6 in Tg(dusp:EGFP)pt6 zebrafish assessed as increase in il17rd gene expression at 10 uM by RT-PCR
[11] = biological target: T1, Dual specificity protein phosphatase 6 (Homo sapiens); assay: Inhibition of Dusp6 basal phosphatase activity using 3-o-methylfluoro-rescein phosphate substrate in presence of ERK protein; settings: concentration not given here
Method in brief: (§1)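 Recombinant Dusp6 activity was followed as dephosphorylation of the small-molecule substrate 3-O-methylfluorescein phosphate, with or without ERK2 present to stimulate catalysis.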

[12] = biological target: T1, Dual specificity protein phosphatase 6 (Homo sapiens); assay: Inhibition of Dusp6 in Tg(dusp:EGFP)pt6 zebrafish embryo assessed as reduction in scl gene expression; settings: concentration not given here
[13] = biological target: T1, Dual specificity protein phosphatase 6 (Homo sapiens); assay: Inhibition of Dusp6 in 1-somite stage Tg(dusp:EGFP)pt6 zebrafish assessed as increase in dusp6 FGF target gene expression in tailbud at 10 uM by RT-PCR
[14] = biological target: T4, M-phase inducer phosphatase 2 (Homo sapiens, UniProt P30305); assay: Inhibition of Cdc25B
T4 sequence (P30305 whole entry): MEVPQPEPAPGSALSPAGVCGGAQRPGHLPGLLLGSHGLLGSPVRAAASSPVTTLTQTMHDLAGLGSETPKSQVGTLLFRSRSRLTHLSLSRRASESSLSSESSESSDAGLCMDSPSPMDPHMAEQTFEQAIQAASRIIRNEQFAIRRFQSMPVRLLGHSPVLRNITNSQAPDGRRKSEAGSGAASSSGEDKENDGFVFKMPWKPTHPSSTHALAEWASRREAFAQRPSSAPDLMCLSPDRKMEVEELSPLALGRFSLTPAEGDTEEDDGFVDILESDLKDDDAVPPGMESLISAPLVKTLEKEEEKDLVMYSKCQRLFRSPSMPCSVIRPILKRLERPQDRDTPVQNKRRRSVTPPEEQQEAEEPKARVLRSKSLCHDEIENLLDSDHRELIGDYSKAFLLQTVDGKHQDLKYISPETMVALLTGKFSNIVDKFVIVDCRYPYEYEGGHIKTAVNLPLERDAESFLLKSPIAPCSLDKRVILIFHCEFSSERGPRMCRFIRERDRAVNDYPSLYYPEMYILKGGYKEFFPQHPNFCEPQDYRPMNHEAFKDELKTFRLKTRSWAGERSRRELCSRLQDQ

[15] = species: Danio rerio; assay: Inhibition of dusp1 gene expression in Tg(dusp:EGFP)pt6 zebrafish embryos; format: functional; settings: Embryo
[16] = biological target: Dual specificity protein phosphatase 3 (Homo sapiens, UniProt P51452); assay: Inhibition of Dusp3/VHR
[17] = biological target: T1, Dual specificity protein phosphatase 6 (Homo sapiens); assay: Inhibition of […] in Tg(dusp:EGFP);ace mutant zebrafish assessed as increase in FGF-signaling mediated d2EGFP fluorescence in mid-hindbrain boundary at 10 uM after 2 hrs
[18] = Increase in transcription factor nkx2.5 gene in Tg(dusp:EGFP)pt6 zebrafish embryo anterior lateral plate mesoderm; format: functional, Danio rerio
[19] = biological target: T5, Dual specificity protein phosphatase 5 (Homo sapiens) (UniProt Q16690); assay: Inhibition of Dusp5
T5 sequence (whole entry): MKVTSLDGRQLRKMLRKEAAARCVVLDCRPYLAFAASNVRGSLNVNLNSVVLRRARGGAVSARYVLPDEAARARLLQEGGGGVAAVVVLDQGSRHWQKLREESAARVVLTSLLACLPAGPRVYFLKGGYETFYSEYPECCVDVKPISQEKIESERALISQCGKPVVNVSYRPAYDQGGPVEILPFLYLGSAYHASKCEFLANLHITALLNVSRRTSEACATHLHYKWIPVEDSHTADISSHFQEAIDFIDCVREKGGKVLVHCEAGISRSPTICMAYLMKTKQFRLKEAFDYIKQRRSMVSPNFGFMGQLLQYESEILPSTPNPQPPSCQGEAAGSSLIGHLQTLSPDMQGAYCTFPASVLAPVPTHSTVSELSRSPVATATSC

[20] = biological target: T1, Dual specificity protein phosphatase 6 (Homo sapiens); assay: Inhibition of Dusp6 in 1-somite stage Tg(dusp:EGFP)pt6 zebrafish assessed as increase in dusp6 FGF target gene expression in rhombomere 4 at 10 uM by RT-PCR
[21] = species: Danio rerio; assay: Inhibition of dusp7 gene expression in Tg(dusp:EGFP)pt6 zebrafish embryos; format: functional; settings: Embryo
[22] = biological target: T6, Dual specificity protein phosphatase 1 (Homo sapiens, UniProt P28562); assay: Inhibition of Myc-tagged human Dusp1 expressed in TPA-induced human HeLa cells assessed as decrease in dephosphorylation of pERK measured by immunostaining; format: cell-based
T6 sequence (P28562 whole entry): T2 sequence (whole entry)
Method in brief: (§2)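 HeLa cells (2,000 per collagen-coated well; DMEM, 10% FBS, 37°C, 5% CO2) were transfected with human c-Myc-Dusp1 or c-Myc-Dusp6. After 20 h, quadruplicate wells received ten two-fold concentrations of compound for 15 min, then TPA (500 ng/ml) for 15 min. Cells were fixed and immunostained for pERK and c-Myc, and 1000 Myc-gated cells were imaged. pERK restoration was expressed as Kolmogorov-Smirnov values normalized to vehicle-treated transfected wells. Six independent experiments were run.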

[23] = species: Danio rerio; assay: Increase in cardiac cmlc2 expression in 18-somite stage Tg(dusp:EGFP)pt6 zebrafish embryo
[24] = biological target: T1, Dual specificity protein phosphatase 6 (Homo sapiens); assay: Inhibition of Dusp6 in Tg(dusp:EGFP)pt6 zebrafish embryo assessed as reduction in etv2 gene expression
[25] = biological target: T1, Dual specificity protein phosphatase 6 (Homo sapiens); assay: Inhibition of Dusp6 in 10-somite stage Tg(dusp:EGFP)pt6 zebrafish assessed as increase in dusp6 FGF target gene expression in rhombomere 4 at 10 uM by RT-PCR
[26] = species: Danio rerio; assay: Increase in cardiac myl7 expression in 18-somite stage Tg(dusp:EGFP)pt6 zebrafish embryo
[27] = biological target: T7, Dual specificity protein phosphatase 6 (Homo sapiens, UniProt Q16828); assay: Inhibition of Myc-tagged human Dusp6 expressed in TPA-induced human HeLa cells assessed as decrease in dephosphorylation of pERK measured by immunostaining; format: cell-based; method in brief: as §2
T7 sequence (Q16828 whole entry): T1 sequence (whole entry)

[28] = species: Danio rerio; assay: Inhibition of dusp5 gene expression in Tg(dusp:EGFP)pt6 zebrafish embryos; format: functional; settings: Embryo
[29] = biological target: T1, Dual specificity protein phosphatase 6 (Homo sapiens); assay: Inhibition of Dusp6 in 1-cell stage Tg(dusp:EGFP)pt6 zebrafish embryos injected with XFD mRNA assessed as sef gene expression restoring at 5 uM
Method in brief: (§3)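 Embryos were injected at the 1-2 cell stage with 500 pg of spry4 or XFD mRNA. They were exposed to 5 μM compound at the 1000-cell stage and fixed at shield stage. sef expression was then assessed by in situ hybridization.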

[30] = biological target: T1, Dual specificity protein phosphatase 6 (Homo sapiens); assay: Inhibition of Dusp6 in Tg(dusp:EGFP)pt6 zebrafish assessed as increase in spry4 gene expression at 10 uM by RT-PCR
[31] = species: Danio rerio; assay: Inhibition of dusp22a gene expression in Tg(dusp:EGFP)pt6 zebrafish embryos; format: functional; settings: Embryo
[32] = biological target: T1, Dual specificity protein phosphatase 6 (Homo sapiens); assay: Inhibition of Dusp6 basal phosphatase activity using 3-o-methylfluoro-rescein phosphate substrate at 10:1 enzyme to ERK protein ration; settings: concentration not given here
[33] = biological target: T1, Dual specificity protein phosphatase 6 (Homo sapiens); assay: Inhibition of Dusp6 in 1-cell stage Tg(dusp:EGFP)pt6 zebrafish embryos injected with spry4 mRNA assessed as sef gene expression restoring at 5 uM; method in brief: as §3
[34] = species: Danio rerio; assay: Inhibition of dusp4 gene expression in Tg(dusp:EGFP)pt6 zebrafish embryos; format: functional; settings: Embryo
[35] = species: Danio rerio; assay: Induction of cardiac tissue expansion in larval stage Tg(dusp:EGFP)pt6 zebrafish embryo after 8 hrs; format: functional, tissue-based
[36] = biological target: T1, Dual specificity protein phosphatase 6 (Homo sapiens); assay: Inhibition of Dusp6 in 10-somite stage Tg(dusp:EGFP)pt6 zebrafish assessed as increase in dusp6 FGF target gene expression in mid-hindbrain boundary at 10 uM by RT-PCR
[37] = biological target: T1, Dual specificity protein phosphatase 6 (Homo sapiens); assay: Inhibition of Dusp6 basal phosphatase activity using 3-o-methylfluoro-rescein phosphate substrate; method in brief: as §1

Chain of Dual specificity protein phosphatase 3 (P51452 whole entry): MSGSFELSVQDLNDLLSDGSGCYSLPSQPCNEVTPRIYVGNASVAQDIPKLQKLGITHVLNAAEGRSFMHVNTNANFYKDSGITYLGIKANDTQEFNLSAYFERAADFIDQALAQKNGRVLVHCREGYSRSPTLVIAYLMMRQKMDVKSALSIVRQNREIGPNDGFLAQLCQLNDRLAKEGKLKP

O=C1CC(NC2CCCCC2)c2ccccc21 (stereo not drawn)
inhibition [1]: inactive | inhibition [2]: inactive

O=C1/C(=C/c2ccccc2)C(NC2CCCCC2)c2ccccc21 (stereo not drawn)
inhibition [3]: Active | Activity [4]: 32% | Activity [5]: 81% | IC50 [6]: Not Active | inhibition [7]: Active | inhibition [8]: Dose-dependent effect | inhibition [9]: Active | inhibition [10]: Active | inhibition [11]: 57% | inhibition [12]: 93% | inhibition [13]: Active | inhibition [1]: Active | IC50 [14]: Not Active | inhibition [15]: Active | IC50 [16]: Not Active | inhibition [17]: inactive | Activity [18]: 91% | inhibition [19]: inactive | inhibition [20]: Active | inhibition [21]: Active | IC50 [22]: 11.5 µM | Activity [23]: 81% | inhibition [24]: Active | inhibition [25]: Active | Activity [26]: 81% | IC50 [27]: 12.3 µM | inhibition [28]: Active | inhibition [29]: inactive | inhibition [30]: Active | inhibition [31]: Active | inhibition [32]: 30% | inhibition [33]: inactive | inhibition [34]: Active | Activity [35]: Active | inhibition [36]: Active | inhibition [37]: inactive
